Laboratory results reported in article PMC3502708 (Journal of molecular biology, 2012).

Key:
MORF PHD1/2 fingers [1] = biological target: T1, MORF PHD1/2 fingers (Homo sapiens, UniProt Q8WYB5); assay: NMR titration; assay type: binding; conditions: for Chemical shift changes / binding of MORF PHD1/2 by NMR (in words): 0.1 mM 15N-labeled PHD1/2, 298K
T1 sequence (Q8WYB5 211-329): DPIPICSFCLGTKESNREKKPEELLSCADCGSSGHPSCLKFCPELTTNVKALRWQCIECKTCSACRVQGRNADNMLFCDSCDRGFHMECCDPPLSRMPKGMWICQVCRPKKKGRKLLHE

[2] = system: endogenous H3K14ac / histone H3 in HEK293 cells; assay type: cell-based; conditions: TSA 3 μM, 6 h prior to harvesting, Flag-N-MORF IP
How it was run: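 HEK293 cells were seeded at 300,000 per 6 cm dish and lipofection-transfected with Flag-tagged MORF N-terminal constructs (aa 1–352, or aa 1–215 lacking PHD1/2). After about 48 h, cells were lysed in buffer with 150 mM KCl and immunoprecipitated on anti-Flag M2 agarose. Beads were washed extensively and eluted in 50 mM phosphoric acid. Blots were probed with anti-Flag, anti-H3K14ac and anti-H3. Where indicated, TSA (3 μM) was added to the medium 6 h before harvest.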

[3] = biological target: double PHD fingers of DPF3; conditions: read-out: Kd, double PHD fingers of DPF3; ref [31]; cited from earlier work
ING5 PHD finger = conditions: ref [13]; cited from earlier work
MORF PHD1/2 fingers [4] = biological target: T1, MORF PHD1/2 fingers; assay: Tryptophan fluorescence binding, MORF PHD1/2; conditions: 25 °C, H3un vs acetylated peptides
MOZ PHD1/2 fingers = MOZ PHD1/2 fingers (Homo sapiens, UniProt Q92794); assay: Tryptophan fluorescence binding, MOZ PHD1/2; conditions: as seen in NMR and fluorescence assays
Sequence of MOZ PHD1/2 fingers (Q92794 207-318): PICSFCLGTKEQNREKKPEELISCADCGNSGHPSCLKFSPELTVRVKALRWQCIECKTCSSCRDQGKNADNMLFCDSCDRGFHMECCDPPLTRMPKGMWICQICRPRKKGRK

Q: Which “Chemical shift changes / binding of MORF PHD1/2 by NMR (in words)” value (from here on “Chemical shift changes / binding”) (MORF PHD1/2 fingers [1]; 1H,15N HSQC titration) does the source give for `C[C@H](N)C(=O)N[C@@H](CCCNC(=N)N)C(=O)N[C@H](C(=O)N[C@@H](CCCC[N+](C)(C)C)C(=O)N[C@@H](CCC(N)=O)C(=O)N[C@H](C(=O)N[C@@H](C)C(=O)N[C@@H](CCCNC(=N)N)C(=O)N[C@@H](CCCCN)C(=O)N[C@@H](CO)C(=O)N[C@H](C(=O)NCC(=O)O)[C@@H](C)O)[C@@H](C)O)[C@@H](C)O` [H3K4me3] here?
A: small changes in the NMR spectra of PHD1/2

Q: What about the “Affinity of MORF PHD1/2 relative to H3un or H3K9ac” value (MORF PHD1/2 fingers [1]; NMR titration, 298K) of the same compound?
A: three orders of magnitude lower than affinity of this protein toward H3un or H3K9ac

Q: For `CC(=O)NCCCC[C@H](N)C(=O)O` [acetylated lysine amino acid, reference compound], which “Chemical shift changes / binding” value (MORF PHD1/2 fingers [1]; 1H,15N HSQC titration) is on record?
A: lack of any significant resonance perturbations

Q: For `CC(/C=C/C(=O)NO)=C\[C@@H](C)C(=O)c1ccc(N(C)C)cc1` [trichostatin A (TSA), trichostatin A, reference compound], which “Effect on association of N-MORF with histone H3” value [2] is on record?
A: enhanced the association of N-MORF with histone H3

Q: For “H3 (3–10): peptide comprising amino acids Thr3-Ser10 but missing Ala1 and Arg2 (TKQTARKS)”, which “Chemical shift changes of MORF PHD1/2 with 5-fold excess of peptide (in words)” value (MORF PHD1/2 fingers [1]; 1H,15N HSQC, 298K, 5-fold excess of H3 (3–10)) is on record?
A: no changes in the NMR spectra of PHD1/2

Q: For “H3 peptide (amino acids 1–20): longer unmodified H3 peptide (amino acids 1–20)”, which “Chemical shift changes / binding” value (MORF PHD1/2 fingers [1]; 1H,15N HSQC titration) is on record?
A: induced similar resonance perturbations

Q: For “H3un: peptide corresponding to amino acids 1–12 of unmodified histone H3 (NMR); length for fluorescence not printed”, which Kd [3] is on record?
A: 2 µM

Q: What about the “Binding of MORF PHD1/2 by NMR, short peptide (in words)” value (MORF PHD1/2 fingers [1]; 1H,15N HSQC titration, 298K, short peptide, amino acids 1–12) of the same compound?
A: Substantial chemical shift changes

Q: What about the “Binding to ING5 PHD finger (in words)” value (ING5 PHD finger) of the same compound?
A: does not associate with H3un

Q: And the “Affinity of MORF PHD1/2 relative to H3K9ac and H3K14ac” value (MORF PHD1/2 fingers [4])?
A: two to three fold weaker

Q: And the “Affinity of MOZ PHD1/2 relative to H3K14ac and H3K9ac” value (MOZ PHD1/2 fingers)?
A: two to three fold weaker

Q: Which “Chemical shift changes / binding” value (MORF PHD1/2 fingers [1]; 1H,15N HSQC titration) does the source give for “H4 peptide (residues 1–23): H4 peptide (residues 1–23) [reference compound]” here?
A: unable to trigger chemical shift changes in MORF PHD1/2
